{"source": "paper PMC6388690", "about": "(Journal of medicinal chemistry, 2018)", "key": {"[1]": {"system": "MCF-7 and MDA-MB-231 cells", "assay": "MTT growth inhibition screen in two breast cancer cell lines", "assay_type": "cell-based, human", "conditions": "MCF-7 and MDA-MB-231, MTT", "outline": "(§1)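 MTT proliferation assay: cells seeded at 1 × 10^4 per well and treated with DMSO or test compound at 0.1, 0.33, 1.0, 3.3 and 10 μM for 72 h. MTT reagent added, then OD 560 nm read after 1 h at 37°C. Quadruplicate wells per concentration.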"}, "[2]": {"assay": "Reactivity with GSH monitored by 1H NMR", "conditions": "37°C, 1.5–2 equiv GSH, pH 7.4, compared to oridonin"}, "[3]": {"system": "MDA-MB-231 xenograft tumors", "assay": "MDA-MB-231 orthotopic xenograft tumor growth in nude mice", "assay_type": "in vivo", "conditions": "intraperitoneal; for inhibitory effect on tumor growth compared to vehicle: daily", "outline": "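Female nude mice aged 6–8 weeks, kept in a barrier unit on a 12 h light–dark cycle. Freshly harvested MDA-MB-231 cells (1.0 × 106 in 100 μL PBS) injected into the no. 3 mammary fat pad, then mice randomized into 4 groups. Once tumours reached 80–100 mm3, daily ip test compound (10 or 15 mg/kg), parent natural product or vehicle, all dissolved in DMSO. Tumour volume (V = 0.5 × L × W2) and body weight measured daily; mean ± SEM.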"}, "t(8;21) leukemia": {"system": "t(8;21) leukemia", "conditions": "7.5 and 15 mg/kg; cited from earlier work"}, "[4]": {"conditions": "relatively long time (hours); cited from earlier work"}, "[5]": {"conditions": "2 equiv of GSH at pH 7.4; cited from earlier work"}, "SK-BR3 cells [6]": {"system": "SK-BR3 cells", "assay": "Colony-formation assay", "assay_type": "cell-based, human", "conditions": "SK-BR3, low micromolar concentrations, 2 weeks"}, "Bcl-2 to Bax ratio": {"system": "Bcl-2 to Bax ratio", "assay": "Western-blot analysis of apoptosis biomarkers", "assay_type": "cell-based, human", "conditions": "MDA-MB-231, 48 h", "outline": "(§2)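 MDA-MB-231 cells given DMSO or test compound at several concentrations for 48 h, then lysed. Protein measured by Bradford (BSA standard); 40 μg resolved by SDS-PAGE and transferred to NC membrane. Blocked in 5% nonfat milk, then primaries overnight: Bcl-2 1:200, cleaved PARP 1:500, NF-κB 1:1000, Bax 1:1000, β-actin 1:2000. Secondary antibody applied; bands detected by ECL.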"}, "MDA-MB-468 cells [7]": {"system": "MDA-MB-468 cells", "assay": "MTT cell proliferation assay", "assay_type": "cell-based, human", "outline": "as §1"}, "MDA-MB-231 cells [8]": {"system": "MDA-MB-231 cells", "assay": "MTT cell proliferation assay", "assay_type": "cell-based, human", "outline": "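MDA-MB-231 cells seeded at 1 × 10^4 per well, then exposed to DMSO vehicle or test compound at 0.1, 0.33, 1.0, 3.3 and 10 μM for 72 h. Proliferation read by MTT reagent, with OD at 560 nm after 1 h at 37°C. Quadruplicate wells per concentration. Mean ± SD of at least three independent experiments; one-way ANOVA across groups.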"}, "NF-κB (p65)": {"system": "NF-κB (p65)", "assay": "Western-blot analysis of apoptosis biomarkers", "assay_type": "cell-based, human", "conditions": "MDA-MB-231, 48 h, dose-dependent", "outline": "as §2"}, "cleaved PARP": {"system": "cleaved PARP", "assay": "Western-blot analysis of apoptosis biomarkers", "assay_type": "cell-based, human", "conditions": "MDA-MB-231, 48 h, dose-dependent", "outline": "as §2"}, "MDA-MB-231 cells [9]": {"system": "MDA-MB-231 cells", "assay": "Colony-formation assay", "assay_type": "cell-based, human", "conditions": "MDA-MB-231, low micromolar concentrations, 2 weeks"}, "MDA-MB-468 cells [10]": {"system": "MDA-MB-468 cells", "assay": "Colony-formation assay", "assay_type": "cell-based, human", "conditions": "MDA-MB-468, low micromolar concentrations, 2 weeks"}, "SK-BR3 cells [11]": {"system": "SK-BR3 cells", "assay": "MTT cell proliferation assay", "assay_type": "cell-based, human", "outline": "as §1"}, "MCF-7 cells [12]": {"system": "MCF-7 cells", "assay": "MTT cell proliferation assay", "assay_type": "cell-based, human", "outline": "as §1"}, "MCF-10A cells": {"system": "MCF-10A cells", "assay": "Growth inhibition on normal mammary epithelial cells", "assay_type": "cell-based, human", "conditions": "48 h", "outline": "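Normal mammary epithelial MCF-10A cells treated for 48 h with varying concentrations of test compound or the parent natural product. Mean ± SD of three independent experiments. Student t-test against the parent natural product at the same concentration.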"}, "MDA-MB-231 cells [13]": {"system": "MDA-MB-231 cells", "assay": "Cellular apoptosis assay", "assay_type": "cell-based, human", "conditions": "48 h", "outline": "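MDA-MB-231 cells, 2.5 × 10^5 per well, exposed to DMSO vehicle or test compound (1, 5, 10, 15 or 20 μM) for 48 h. Adherent and floating cells pooled and washed in PBS, then resuspended in PBS with 1% BSA plus Annexin V and dead-cell reagent for 20 min at room temperature. Read immediately on a cell analyzer; mean ± SD, ≥3 independent experiments.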"}, "MCF-7 cells [14]": {"system": "MCF-7 cells", "assay": "Colony-formation assay", "assay_type": "cell-based, human", "conditions": "MCF-7, low micromolar concentrations, 2 weeks"}, "[15]": {"conditions": "microsomes"}}, "note": "Counter-ions that a name gives are not always drawn.", "data": [{"smiles": "CCC(=O)N1CC12C(=O)[C@@]13[C@@H]4OC(C)(C)O[C@@]15OC[C@@]1([C@H]([C@@H]5O)C(C)(C)CC[C@@H]1O)[C@@H]3CC[C@H]42", "note": "(stereo partly drawn) [Compound 45]", "values": [{"measurement": "antiproliferative activity (in words)", "setting": "[1]", "result": "complete loss of activity"}]}, {"smiles": "C=C1C(=O)[C@@]23[C@@H]4OC(C)(C)O[C@@]25OC[C@@]2([C@H]([C@@H]5O)C(C)(C)CC[C@@H]2O)[C@@H]3CC[C@@H]14", "note": "[Compound 20]", "values": [{"measurement": "Reactivity / stability of covalent warhead toward GSH (in words)", "setting": "[2]", "result": "slightly weakens the reactivity of the enone"}]}, {"smiles": "C=C1C(=O)[C@]23[C@H](O)[C@H]1CC[C@H]2[C@@]12CO[C@]3(O)[C@@H](O)[C@@H]1C(C)(C)CC[C@@H]2O", "note": "[oridonin]", "values": [{"measurement": "antitumor efficacy, 44 versus oridonin", "setting": "[3]; 10 mg/kg", "result": "comparable efficacy"}, {"measurement": "inhibition of tumor growth", "setting": "t(8;21) leukemia", "result": "Inhibition of tumor growth in t(8;21) leukemia murine model (7.5 and 15 mg/kg)"}, {"measurement": "stability in strong acidic or basic media", "setting": "[4]", "result": "not stable"}]}, {"smiles": "C=C1C(=O)[C@]23[C@H](OC(=O)[C@H](C)N)[C@H]1CC[C@H]2[C@@]12CO[C@@]3(O)[C@@H](O)[C@@H]1C(C)(C)CC[C@@H]2O.O=C(O)C(F)(F)F", "note": "[Compound 14]", "values": [{"measurement": "Reactivity / stability of covalent warhead toward GSH (in words)", "setting": "[2]", "result": "may enhance the enone’s reactivity"}]}, {"smiles": "C=CCNc1nc2c(s1)CC(C)(C)[C@H]1[C@H](O)[C@]3(O)OC[C@@]21[C@@H]1CC[C@@H]2[C@@H](O)[C@@]13C(=O)C21CN1", "note": "(stereo partly drawn) [Compound 43]", "values": [{"measurement": "antiproliferative activity (in words)", "setting": "[1]", "result": "moderate activities"}]}, {"smiles": "COC(=O)/C=C/C(=O)OC", "note": "[dimethyl fumarate]", "values": [{"measurement": "half-life with GSH", "setting": "[5]", "result": "50 to 60", "unit": "min"}]}, {"smiles": "C=CCNc1nc2c(s1)CC(C)(C)[C@H]1[C@H](O)[C@]3(O)OC[C@@]21[C@@H]1CC[C@@H]2[C@@H](O)[C@@]13C(=O)C21CN1C(=O)OCC1c2ccccc2-c2ccccc21", "note": "(stereo partly drawn) [Compound 42]", "values": [{"measurement": "antiproliferative activity (in words)", "setting": "[1]", "result": "moderate activities"}]}, {"smiles": "C=CC(=O)N1CC12C(=O)[C@@]13[C@@H]4OC(C)(C)O[C@@]15OC[C@@]1([C@H]([C@@H]5O)C(C)(C)CC[C@@H]1O)[C@@H]3CC[C@H]42", "note": "(stereo partly drawn) [Compound 44]", "values": [{"measurement": "inhibition of colony formation", "setting": "SK-BR3 cells [6]", "result": "significantly inhibit the colony formation"}, {"measurement": "antitumor efficacy, 44 versus oridonin", "setting": "[3]; 10 mg/kg", "result": "comparable efficacy"}, {"measurement": "inhibitory effect on tumor growth compared to vehicle", "setting": "[3]; 10 mg/kg", "result": "significant inhibitory effect"}, {"measurement": "inhibitory effect on tumor growth compared to vehicle", "setting": "[3]; 15 mg/kg", "result": "significant inhibitory effect"}, {"measurement": "inhibitory effect on tumor growth compared to the oridonin group", "setting": "[3]; 15 mg/kg, one-way ANOVA p = 0.0023", "result": "better inhibitory effect"}, {"measurement": "ratio of Bcl-2 to Bax", "setting": "Bcl-2 to Bax ratio", "result": "reduced"}, {"measurement": "suppression of proliferation (dose-dependent)", "setting": "MDA-MB-468 cells [7]", "result": "suppressed the proliferation"}, {"measurement": "suppression of proliferation (dose-dependent)", "setting": "MDA-MB-231 cells [8]", "result": "suppressed the proliferation"}, {"measurement": "NF-κB (p65) protein expression", "setting": "NF-κB (p65)", "result": "down-regulation"}, {"measurement": "cleaved PARP expression", "setting": "cleaved PARP", "result": "up-regulation"}, {"measurement": "inhibition of colony formation", "setting": "MDA-MB-231 cells [9]", "result": "significantly inhibit the colony formation"}, {"measurement": "inhibition of colony formation", "setting": "MDA-MB-468 cells [10]", "result": "significantly inhibit the colony formation"}, {"measurement": "suppression of proliferation (dose-dependent)", "setting": "SK-BR3 cells [11]", "result": "suppressed the proliferation"}, {"measurement": "suppression of proliferation (dose-dependent)", "setting": "MCF-7 cells [12]", "result": "suppressed the proliferation"}, {"measurement": "growth-inhibitory activity against MCF-10A in comparison to oridonin", "setting": "MCF-10A cells; 0–10 μM", "result": "comparable"}, {"measurement": "growth-inhibitory activity against MCF-10A in comparison to oridonin", "setting": "MCF-10A cells; 15~100 μM", "result": "significantly lower"}, {"measurement": "apoptotic cells (early and late apoptosis together)", "setting": "MDA-MB-231 cells [13]; 10 μM", "result": 18.2, "unit": "%"}, {"measurement": "apoptotic cells (early and late apoptosis together)", "setting": "MDA-MB-231 cells [13]; 15 μM", "result": 26.8, "unit": "%"}, {"measurement": "apoptotic cells (early and late apoptosis together)", "setting": "MDA-MB-231 cells [13]; 20 μM", "result": 47.6, "unit": "%"}, {"measurement": "inhibition of colony formation", "setting": "MCF-7 cells [14]", "result": "significantly inhibit the colony formation"}]}, {"smiles": "CC1(C)O[C@@H]2[C@H]3CC[C@H]4[C@@]56CO[C@@](O1)([C@@H](O)[C@@H]5C(C)(C)CC[C@@H]6O)[C@@]24C(=O)C31CN1", "note": "(stereo partly drawn) [Compound 25, (2R,3′S,3a′R,3a1′R,6a′R,7′S,11′S,11a′S)-7′,11′-Dihydroxy-5′,5′,8′,8′-tetramethyldecahydro-2′H-spiro[aziridine-2,15′-[6a,11a]-(epoxymethano)[3,3a1]ethanophenanthro[1,10-de][1,3]dioxin]-14’-one]", "values": [{"measurement": "microsomal stability compared to oridonin", "setting": "[15]", "result": "higher microsomal and plasma stability"}]}]}
